Test system: MS2 coat protein
Assay: apparent Kd, MS2 coat protein; higher = weaker binding; RNA-MaP array; FMN 200 µM where present
Outline: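 SNAP-549-labelled MS2 coat protein, doubled from 0.7 or 1.5 nM to 3 µM, was titrated over designs transcribed by stalled E. coli RNA polymerase on Illumina sequencing-chip clusters. Titrations were run without and then with constant ligand in 100 mM Tris-HCl pH 7.5, 80 mM KCl, 4 mM MgCl2, BSA, DTT, yeast tRNA and Tween-20. The apparent Kd is the median of filtered per-cluster fits to green signal normalised to red-channel RNA signal and control-cluster median Fmax.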

[1] = designed as: OFF switch for flavin mononucleotide, no ligand
[2] = ligand present: flavin mononucleotide, designed as: OFF switch for flavin mononucleotide
[3] = designed as: ON switch for flavin mononucleotide, no ligand
[4] = ligand present: flavin mononucleotide, designed as: ON switch for flavin mononucleotide

Sequence | apparent Kd [1] [nM] | apparent Kd [2] [nM] | apparent Kd [3] [nM] | apparent Kd [4] [nM]
GUAGAGUAAGGAUAUCGAGAAUAGGAUAGAAUGGAUAGAAUCGAGAAGGUACAUGAGGAUCACCCAUGUAAUGU | 20.3 | 18.6 | – | –
CGAUGGCAUGUAGGAUAUCGAGCUCAAAGAGCUCGAGAAGGACAUGAGGAUCACCCAUGUGCACACAGACAGUGUGCGCUAUCG | 37 | 181 | – | –
UAUAUAUAGUAAGGAUAUGUAUUAAUUGUAUAAACAGAAGGUACUGACAUGAGGAUCACCCAUGUUUUAGUGUGGGCAUGUAGA | 91.3 | 149 | – | –
GGACGUCAGAUUAACAUGAGGAUCACCCAUGUCUUUUGACAUGAGGAUAUGGUUGGUAAUUCCAACCAGAAGGCAUGGACGUCC | – | – | 1100 | 125
ACAGAGCCUGACAUGAGGAUCACCCAUGUUAGAUUGUUAUGUUAGGAUAUUGUCUAGCAACUAGACAAGAAGGGAUGCUCUGUG | – | – | 20.1 | 14.3
CGAAACUACGAGAAGGACAUGUGGUCCUUCAGUUACAUGAGGAUCACCCAUGUAGGAUAUCGUAGUUUCAGGAUCGUGAGAUCA | 37.4 | 7 | – | –
GUUACAUGAGGAUCACCCAUGUAUGUGUGGGAGUAAGUGUCUUAGGAUAUCUAUUAUUUAAUUUAAGAGAAGGAAGAUUGUUGU | – | – | 118 | 133
GACACUAUGUUUGUCAGAUAGAGAGAGGAUAUGGCUCAUGAGACAUGAGGAUCACCCAUGUAUAAUCAGAAGGCUCGAGUAGGA | – | – | 12.5 | 9.56
CUCACAAGAGGAUAUUAAUAGCUUAACAUGAGGAUCACCCAUGUCCUUUUCUCGGGAUUUUGAGAAGGCUUGUGUG | 341 | 189 | – | –
UGUGUGUGUGCAGGAUAUUUAAGAAGAACAUGAGGAUCACCCAUGUGAGGAUCACCCAUGUAAAAGGAGAAGGGCAGUGUGUGU | 754 | 728 | – | –
UCCUCUGUAUGAGGAUAUCCGAAUACGUGAGGCGCUGCCGGCUCAUCAUCAGGAGAAGGCAUACAUGAGGAUCACCCAUGUCGA | 141 | 63.3 | – | –
GCGAUUAAGUAGAAGGUACGUUAUAAGACAAUGUAAGGAUAUACUGACAUGAGGAUCACCCAUGUAAAAUUAGUUUACUGUCGC | – | – | 7.34 | 6.44
ACUGUCGCGUGAGGAUAUGGUCUGCAGUGCUGACCAGAAGGCAUGUCGAUAGACAUGAGGAUCACCCAUGUGGUUAGGGCGGCA | – | – | 933 | 467
UGUACUAUAAGGUUAAUUGUAUAUUGAGAAGGCAUUCACAUGAGGAUCACCCAUGUAACAUGGGAUGAGGAUAUCAAUUUGUAC | – | – | 197 | 33.4
UCCACUGCUGAGAAGGGAUACAUAUGGUUCUAGUCAGGAUAUCGAUACAGUGCAGCAUGAGGACAUGAGGAUCACCCAUGUAUU | – | – | 25.6 | 18.6
AUAUACGUUGAGGAUAUGCGAAUAAGUAUAGUUGCAGAAGGCGACACAUGAGGAUCACCCAUGUUCAUGGACAC | 28.2 | 44.6 | – | –
CUCGCGUUAGGAUAUGCUAGCUGAGAAUAAUCUGCAGCGGUGCAGAAGGAACAUGAGGAUCACCCAUGUAGGGA | 278 | 43.6 | – | –
GGGUACAUCGGAGGAUAUCAUGUAAAUACAUGAGGAUCACCCAUGUCGAUGGACACAUCGGAGAUUGAGAAGGCCGAUGUACCG | – | – | 14.5 | 5.27
CAACCGUUGCAGAAGGUUAAAUAUAUCAACUUAUGGACAACAUGAGGAUCACCCAUGUUUUUGUUGAAGGAUAUGCAAGGGUUG | 5.89 | 5.71 | – | –
AAUCCACAUGAGGAUCACCCAUGUCAGGAUAUCGCGCGCGCGUUUUCGGUCUCGCGCGCGAGAAGGGACGGCUG | 24 | 48.2 | – | –

Reference: the EternaBench riboswitch data
